PKA-R2B activ: PKA-R2B complex activation; P22694+P31323; AID 504700; hit rate 0.079% among 340,000; PKA-R2B holoenzyme dissociation, Cy5-IP20 fluorescence polarization; R2B truncated from residue 108, S112A mutant; 0% DMSO only, 100% 113 µM cGMP; activation, % at 11.4 µM;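 active means activation above a cutoff set at the mean over all compounds plus 3 SD, cut at about 18% in these data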;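 further: higher means more holoenzyme dissociation and a rise in polarization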
Target sequence (P31323 whole entry, looked up, other chains not shown, the tested form may be a part): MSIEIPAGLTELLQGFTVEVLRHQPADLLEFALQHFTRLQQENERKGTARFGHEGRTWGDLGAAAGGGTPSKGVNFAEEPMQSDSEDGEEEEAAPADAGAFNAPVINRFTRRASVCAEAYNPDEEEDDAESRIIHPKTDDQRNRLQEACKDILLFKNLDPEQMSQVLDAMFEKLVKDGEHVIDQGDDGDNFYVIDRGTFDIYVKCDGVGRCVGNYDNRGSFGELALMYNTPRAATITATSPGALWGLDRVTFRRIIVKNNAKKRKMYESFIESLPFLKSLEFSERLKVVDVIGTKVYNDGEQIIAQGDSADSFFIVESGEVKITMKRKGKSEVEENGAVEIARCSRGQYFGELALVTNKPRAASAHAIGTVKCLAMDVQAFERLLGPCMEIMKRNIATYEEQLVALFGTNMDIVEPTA
APJ antag: antagonists of human APJ apelin receptor; P35414; AID 2521; inhibition, % at 20 µM; hit rate 0.32% among 330,000; CHO-K1 APJ beta-arrestin complementation, luminescence;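 active means inhibition above about 40% at 20 µM, limit read from the data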;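 further: cells challenged with 10 nM apelin-13 agonist together with compound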
APJ agonist: APJ receptor agonism; P35414; activation, % at 20 µM; hit rate 0.11% among 330,000; CHO-K1 APJ PathHunter beta-arrestin, luminescence; 0% DMSO wells, 100% apelin;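 active means activation more than six SD over the plate average, tested at 20 µM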
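Assay system – PathHunter CHO-K1 APJ (AGTRL-1) beta-arrestin reporter cells · Compound – one dose, 20 µM compound, 1% DMSO · Timing – compound 90 min 25 °C, reagent 1 h · Measured by – luminescence from split beta-galactosidase complementation, Galacton Star/Emerald II substrate · Measure – beta-arrestin recruitment to APJ as agonist activity, luminescent signal · Benchmarks – DMSO vs Apelin-13 10 nM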
PKA-R1A act: activates the PKA-R1A holoenzyme complex; P00514+P68181; PKA-R1A dissociation, Cy5-IP20 fluorescence polarization; scaled: DMSO 0%, 113 µM cGMP 100%; activation, % at 11.4 µM; hit rate 0.083% among 340,000;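 active means percent activation above the mean of all tested compounds plus 3 SD, cut at about 19% in these data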;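 further: higher means more PKAc released from R1A so a rise in polarization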
CXCR6 inh: blocks human CXCR6 beta-arrestin recruitment; inhibition, % at 20 µM; hit rate 0.36% among 360,000; CHO-K1 PathHunter CXCR6 beta-arrestin, luminescence; AID 602244; in the data active means inhibition above about 34%, passing the limit was not always enough;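 further: antagonist mode with CXCL16 agonist at 10 nM final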
CCR6 antagonist: blocks CCL20-driven beta-arrestin recruitment at human CCR6; P51684; CHO-K1 CCR6 PathHunter beta-arrestin, luminescence, CCL20-stimulated; inhibition, % at 20 µM; hit rate 0.49% among 340,000; AID 493098;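 active means compounds whose inhibition of the agonist-driven luminescence signal at 20 µM reaches about 50%, limit read from the data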;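 further: cells stimulated with CCL20 at 14 nM final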
APJ ag confirm: APJ receptor agonism confirmation. hit rate 10% among 310. activation, % at 20 µM. shares compounds with APJ agonist. CHO-K1 APJ PathHunter beta-arrestin, luminescence;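 active means activation above 40%, taking the highest of four retests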
APJ antag conf: APJ receptor antagonism confirmation. AID 2766. shares compounds with APJ antag. APJ beta-arrestin recruitment, luminescence, antagonist mode. inhibition, % at 20 µM. hit rate 66% among 950; in the data active means inhibition above about 50%
Of the large screens only hits and unclear results are named; the others gave an inactive call (follow-up assays come after a bar, where shown); ! = not confirmed by another sample. In the library only some 0.88% were active in any assay of this set; here they are far more common.

COc1ccc(CN2CCCC(C(=O)c3ccc(Cl)cc3)C2)c(O)c1 (stereo not drawn)	none
COc1ccc2ccccc2c1CNCCc1ccccc1	none
CC12CN3CCN(C1)CC(C)(C3)C2=NO	none
CCCCCn1c(N)c(C(=O)NCc2cccs2)c2nc3ccccc3nc21	APJ antag 45 (no result: PKA-R2B activ, PKA-R1A act, CXCR6 inh) | APJ antag conf inactive
COc1cccc(NC2=NCCCS2)c1	none
O=C(NC1CCCCC1)N1Cc2cc(-c3ccccc3)ccc2-n2nncc2C1	none (no result: PKA-R2B activ, APJ antag, APJ agonist, PKA-R1A act, CCR6 antagonist)
O=C1NC(=O)N(Cc2ccco2)C(=O)/C1=C/c1ccc(-c2cccc([N+](=O)[O-])c2)o1	CCR6 antagonist 65
O=C1c2ccccc2C2(c3ccc(Cl)cc3)NCCN12 (stereo not drawn)	none
CC(C)[C@H]1C(=O)N2CCC[C@H]2[C@]2(O)O[C@](NC(=O)[C@@H]3C=C4c5cccc6[nH]cc(c56)C[C@H]4N(C)C3)(C(C)C)C(=O)N12	none
CN(C)c1ccc(/C=C/c2cc[n+](C)c3ccccc23)cc1	CCR6 antagonist 54! (no result: APJ antag, APJ agonist)
CCCCn1c(N)c(C(=O)OCCOC)c2nc3ccccc3nc21	none (no result: PKA-R2B activ, PKA-R1A act)
CC12CCCCC1=NC(c1ccc(Br)cc1)N2O (stereo not drawn)	APJ antag 51, CCR6 antagonist 55 | APJ antag conf inactive
Clc1cccc(N2Cc3ccccc3-n3nncc3C2)c1	none (no result: PKA-R2B activ, APJ antag, APJ agonist, PKA-R1A act, CCR6 antagonist)
COc1ccc(CN2C(=O)NC(=O)/C(=C\c3ccco3)C2=O)cc1	APJ agonist 18 | APJ ag confirm inactive
COc1ccc(N2C(=O)/C(=C/c3cccs3)C(=O)NC2=S)cc1	none
COc1cc(/C=C(/C)[N+](=O)[O-])ccc1OCc1ccccc1Cl	CXCR6 inh 50, CCR6 antagonist 61
CCCCOCCCn1c(N)c(C(=O)OCCOC)c2nc3ccccc3nc21	APJ antag 59 | APJ antag conf inactive
O=c1[nH]c(=S)[nH]c(O)c1/C=N/N1CCOCC1	none
c1ccc(C2N3CCCN23)cc1 (stereo not drawn)	none
ON1C2CCCCC2N(O)C1c1ccccc1 (stereo not drawn)	CCR6 antagonist 67
CCCCn1c(N)c(C(=O)OCC2CCCO2)c2nc3ccccc3nc21 (stereo not drawn)	none
CN1C[C@H](CO)C=C2c3cccc4[nH]cc(c34)C[C@H]21	APJ agonist 17 | APJ ag confirm inactive
CCOC(=O)c1nsnc1NCCCl	none
Cc1ccc(/C=C2\C(=O)NC(=S)N(c3ccccc3F)C2=O)s1	CXCR6 inh 40, CCR6 antagonist 96 (no result: APJ antag, APJ agonist)
CCOc1ccc2nc(N=Nc3c(O)[nH]c(=S)[nH]c3=O)sc2c1	APJ antag 56, CCR6 antagonist 50
CN(C)c1ccc(/C=C/C=C/c2sc3ccccc3[n+]2C)cc1	none
Cc1cc(O)c2c(c1)C(=O)C13C(=C2O)C(=O)[C@H]2[C@@H](O)[C@@H]1[C@H]1[C@H](O)[C@@H]3C(=O)C3=C(O)c4c(O)cc(C)cc4C(=O)C312 (stereo partly drawn)	PKA-R2B activ 37
O=c1[nH]c(=S)n(Cc2ccc(F)cc2)c(O)c1/C=N/N1CCCCC1	none
NC(N)=N/N=C/c1cn(-c2ccccc2)nc1-c1cccs1	APJ agonist 11
CCN(CC)c1ccc(/C=C/[N+](=O)[O-])cc1	CXCR6 inh 40
CC(C)CCn1c(N)c(C(=O)OCC2CCCO2)c2nc3ccccc3nc21 (stereo not drawn)	APJ antag 50 | APJ antag conf 53
CC(C)OP(=O)(OC(C)C)C(O)c1ccccc1F (stereo not drawn)	none
C=C1C(=O)O[C@@H]2C[C@@H](C)[C@@H]3C=CC(=O)[C@@]3(C)[C@@H](O)[C@H]12	APJ antag 47 | APJ antag conf 69
CCOC(=O)C1C(=O)NC23CCCC2C1c1ccccc1O3 (stereo not drawn)	none
CC[n+]1c(/C=C/C=C/c2ccc(N(C)C)cc2)sc2ccccc21	CXCR6 inh 53, CCR6 antagonist 70
CCn1c(O)c(N=Nc2ccc(S(=O)(=O)N3CCOCC3)cc2)c(=O)n(CC)c1=S	APJ antag 56 | APJ antag conf 55
Brc1ccc(C2N3CCCN23)cc1 (stereo not drawn)	none
CCN1/C(=C\C=C\C2=[N+](CC)c3ccccc3C2(C)C)C(C)(C)c2ccccc21	APJ antag 54, CXCR6 inh 63, CCR6 antagonist 61 | APJ antag conf 106
C[C@]12CCC3C(CC[C@H]4C[C@@H](O)CC[C@]34C)C1=CC[C@@H]2O (stereo partly drawn)	none (no result: APJ antag, APJ agonist, CCR6 antagonist)
CCCCn1c(NC(=O)c2ccco2)c(C(=O)OCC)c2nc3ccccc3nc21	APJ antag 64, CCR6 antagonist 58 | APJ antag conf 55
CCCCn1c(N)c(C(=O)NCc2cccs2)c2nc3ccccc3nc21	APJ antag 49 | APJ antag conf inactive
CCCCn1c(NS(=O)(=O)c2ccc(C)cc2)c(C(=O)OCC)c2nc3ccccc3nc21	APJ antag 65, CCR6 antagonist 59 | APJ antag conf inactive
CCOC(=O)c1cc(C)n(CCc2cnc[nH]2)c1C	none
CC1CCCN(CC(=O)c2ccc(Cl)c(Cl)c2)C1 (stereo not drawn)	APJ antag 122, CXCR6 inh 66, CCR6 antagonist 101 | APJ antag conf 158
CCn1nc(-c2cccs2)nc2c(=O)n(C)c(=O)nc1-2	CCR6 antagonist 100 (no result: APJ antag, APJ agonist)
COc1cc(/C=C/[N+](=O)[O-])ccc1O	CCR6 antagonist 56
CCn1nc(/C=C/c2ccccc2)nc2c(=O)n(C)c(=O)nc1-2	none (no result: PKA-R2B activ, PKA-R1A act)
C=CCN1C(=O)NC(=O)/C(=C\c2ccc(-c3ccccc3[N+](=O)[O-])o2)C1=O	none
COc1ccc(N2C(=O)/C(=C/C=C/c3ccccc3[N+](=O)[O-])C(=O)NC2=S)cc1	CCR6 antagonist 59 (no result: PKA-R2B activ, PKA-R1A act, CXCR6 inh)
CCn1c(O)c(N=Nc2cccc(S(=O)(=O)N3CCOCC3)c2)c(=O)n(CC)c1=S	none
O=[N+]([O-])/C=C/c1c(Cl)cccc1Cl	CXCR6 inh 100, CCR6 antagonist 105 (no result: APJ antag, APJ agonist)
CCc1ccc(NC(=O)CN2CC(c3ccccc3)CC2=O)cc1 (stereo not drawn)	none
O=c1c2ccccc2nc(-c2cccs2)n1-c1ccccc1	none
COc1ccc(CC2NCC(O)C2OC(C)=O)cc1 (stereo not drawn)	none (no result: APJ antag, APJ agonist)
